# ChEMBL document CHEMBL1130215, “7-alkylidenecephalosporin esters as inhibitors of human leukocyte elastase” (J Med Chem, 1997)
# Target: T1, Neutrophil elastase (Homo sapiens, UniProt P08246)
# T1 sequence (P08246 whole entry): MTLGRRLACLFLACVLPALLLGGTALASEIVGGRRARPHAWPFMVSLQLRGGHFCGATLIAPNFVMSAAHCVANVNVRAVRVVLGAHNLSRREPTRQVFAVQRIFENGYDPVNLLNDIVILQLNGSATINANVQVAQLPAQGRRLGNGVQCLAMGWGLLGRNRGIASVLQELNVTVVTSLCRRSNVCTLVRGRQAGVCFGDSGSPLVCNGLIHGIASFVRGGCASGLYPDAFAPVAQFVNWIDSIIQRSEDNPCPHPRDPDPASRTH
# Assay: Inhibition of human leukocyte elastase
# Summary of the method: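 Enzyme preincubated 4 min with inhibitor (DMSO stock, 1 mg/mL, diluted in DMSO when needed) in 0.1 M Tris-NaCl buffer pH 7.5 with NaN3. Aliquot then added to N-(methoxysuccinyl)-Ala-Ala-Pro-Val 4-nitroanilide substrate in buffer. Residual hydrolysis rate read at 410 nm for 2 min at 1 s intervals; IC50 taken from varied inhibitor volumes.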
row,SMILES,IC50 [µM]
1,CC(=O)OCC1=C(C(=O)OC(c2ccccc2)c2ccccc2)N2C(=O)/C(=C/c3ccccn3)C2S(=O)(=O)C1 (stereo not drawn),> 10
2,CC(=O)OCC1=C(C(=O)OC(c2ccccc2)c2ccccc2)N2C(=O)CC2SC1 (stereo not drawn),> 10
3,CC(=O)OCC1=C(C(=O)OC(c2ccccc2)c2ccccc2)N2C(=O)/C(=C\c3ccccc3)C2SC1 (stereo not drawn),> 10
4,CC(=O)OCC1=C(C(=O)OC(c2ccccc2)c2ccccc2)N2C(=O)[C@H](Cl)C2SC1 (stereo partly drawn),6
5,CC(=O)OCC1=C(C(=O)OC(c2ccccc2)c2ccccc2)N2C(=O)/C(=C/c3ccccc3)C2SC1 (stereo not drawn),> 10
6,CC(=O)OCC1=C(C(=O)OC(c2ccccc2)c2ccccc2)N2C(=O)/C(=C/C#N)C2SC1 (stereo not drawn),> 10
7,CC(=O)OCC1=C(C(=O)OC(c2ccccc2)c2ccccc2)N2C(=O)[C@@H](N)C2SC1 (stereo partly drawn),> 10
8,CC(=O)OCC1=C(C(=O)OC(c2ccccc2)c2ccccc2)N2C(=O)/C(=C/c3ccccn3)C2SC1 (stereo not drawn),> 10
9,CC(=O)OCC1=C(C(=O)OC(c2ccccc2)c2ccccc2)N2C(=O)/C(=C/CO)C2SC1 (stereo not drawn),> 10
10,[2H]C(=C=C1C(=O)N2C(C(=O)OC(c3ccccc3)c3ccccc3)=C(COC(C)=O)CS(=O)(=O)C12)C(C)(C)C (stereo not drawn),13.5
11,CC(=O)OCC1=C(C(=O)OC(c2ccccc2)c2ccccc2)N2C(=O)C(=C=CC(C)(C)C)C2S(=O)(=O)C1 (stereo not drawn),10.5
12,CON(C)C(=O)/C=C1/C(=O)N2C(C(=O)OC(c3ccccc3)c3ccccc3)=C(COC(C)=O)CS(=O)(=O)C12 (stereo not drawn),> 10
13,CC(=O)OCC1=C(C(=O)OC(c2ccccc2)c2ccccc2)N2C(=O)C(=C=CC(C)(C)C)C2SC1 (stereo not drawn),> 10
14,CC(=O)OCC1=C(C(=O)OC(c2ccccc2)c2ccccc2)N2C(=O)C(=O)C2SC1 (stereo not drawn),> 10
15,COC(=O)/C=C1/C(=O)N2C(C(=O)OC(c3ccccc3)c3ccccc3)=C(COC(C)=O)CS(=O)(=O)C12 (stereo not drawn),8.9
16,CC(=O)OCC1=C(C(=O)OC(c2ccccc2)c2ccccc2)N2C(=O)C(Br)(Br)C2SC1 (stereo not drawn),1.39
17,CC(=O)OCC1=C(C(=O)OC(c2ccccc2)c2ccccc2)N2C(=O)/C(=C/C=O)C2SC1 (stereo not drawn),13.9
18,CC(=O)OCC1=C(C(=O)OC(c2ccccc2)c2ccccc2)N2C(=O)[C@H](I)C2SC1 (stereo partly drawn),1.18
19,CC(=O)OCC1=C(C(=O)OC(c2ccccc2)c2ccccc2)N2C(=O)/C(=C/c3ccccc3)C2S(=O)(=O)C1 (stereo not drawn),8.9
20,C=C=C1C(=O)N2C(C(=O)OC(c3ccccc3)c3ccccc3)=C(COC(C)=O)CSC12 (stereo not drawn),9
21,CC(=O)/C=C1/C(=O)N2C(C(=O)OC(c3ccccc3)c3ccccc3)=C(COC(C)=O)CS(=O)(=O)C12 (stereo not drawn),> 10
22,CC(=O)OCC1=C(C(=O)OC(c2ccccc2)c2ccccc2)N2C(=O)/C(=C/C(=O)OC(C)(C)C)C2SC1 (stereo not drawn),> 10

# Next, values leading:
row,IC50 [µM],SMILES
1,2.07,CC(=O)OCC1=C(C(=O)OC(c2ccccc2)c2ccccc2)N2C(=O)C(=C(Br)Br)C2S(=O)(=O)C1 (stereo not drawn)
2,0.26,CC(=O)OCC1=C(C(=O)OC(c2ccccc2)c2ccccc2)N2C(=O)C(=C(Br)Br)C2SC1 (stereo not drawn)
3,0.39,CC(=O)OCC1=C(C(=O)OC(c2ccccc2)c2ccccc2)N2C(=O)/C(=C\Br)C2SC1 (stereo not drawn)
4,5.35,CO[C@H]1C(=O)N2C(C(=O)OC(c3ccccc3)c3ccccc3)=C(COC(C)=O)CSC12 (stereo partly drawn)
5,6.1,C=C=C1C(=O)N2C(C(=O)OC(c3ccccc3)c3ccccc3)=C(COC(C)=O)CS(=O)(=O)C12 (stereo not drawn)
6,6,CC(=O)OCC1=C(C(=O)OC(c2ccccc2)c2ccccc2)N2C(=O)/C(=C\c3ccccc3)C2S(=O)(=O)C1 (stereo not drawn)
7,0.21,COC(=O)/C(Br)=C1/C(=O)N2C(C(=O)OC(c3ccccc3)c3ccccc3)=C(COC(C)=O)CSC12 (stereo not drawn)
8,2.6,COC(=O)/C=C1/C(=O)N2C(C(=O)OC(c3ccccc3)c3ccccc3)=C(COC(C)=O)CSC12 (stereo not drawn)
9,6.41,CC(=O)OCC1=C(C(=O)OC(c2ccccc2)c2ccccc2)N2C(=O)C(=C(Cl)Cl)C2SC1 (stereo not drawn)
10,3.36,CC(=O)OCC1=C(C(=O)OC(c2ccccc2)c2ccccc2)N2C(=O)/C(=C\Br)C2S(=O)(=O)C1 (stereo not drawn)
11,0.28,CO[C@H]1C(=O)N2C(C(=O)OC(c3ccccc3)c3ccccc3)=C(COC(C)=O)CS(=O)(=O)C12 (stereo partly drawn)
12,4.27,CC(=O)/C=C1/C(=O)N2C(C(=O)OC(c3ccccc3)c3ccccc3)=C(COC(C)=O)CSC12 (stereo not drawn)
13,7.1,CC(=O)OCC1=C(C(=O)OC(c2ccccc2)c2ccccc2)N2C(=O)/C(=C/C(=O)OC(C)(C)C)C2S(=O)(=O)C1 (stereo not drawn)
14,2.56,CC(=O)OCC1=C(C(=O)OC(c2ccccc2)c2ccccc2)N2C(=O)C(=C(Cl)Cl)C2S(=O)(=O)C1 (stereo not drawn)
15,5.4,CC(=O)OCC1=C(C(=O)OC(c2ccccc2)c2ccccc2)N2C(=O)C(=C=CBr)C2SC1 (stereo not drawn)
16,0.49,CC(=O)OCC1=C(C(=O)OC(c2ccccc2)c2ccccc2)N2C(=O)/C(=C/C#N)C2S(=O)(=O)C1 (stereo not drawn)
